Assay results reported in ChEMBL document CHEMBL2331456, “Isobutylhydroxyamides from the pericarp of Nepalese Zanthoxylum armatum inhibit NF1-defective tumor cell line growth” (J Nat Prod, 2013).
Active and inactive are the calls of the source. No cut-off for these calls is given here.

Legend:
[1] = Cytotoxicity against mouse Nf1-/-;Trp53-/- KR158 cells assessed as cell viability at 2 ug/ml after 2 days by red luminescence assay relative to control; type: cell-based; details: read-out: Activity
In short: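 Nf1−/−;Trp53−/− KR158 mouse astrocytoma cells carry a CMV-promoter luciferase that gives red luminescence in all living cells. Cells were plated at 1000 cells/well and allowed to attach (≥4 h), then compounds were added. Luminescence was read with ChromoGlo reagent 2 d later. Loss of viability compares treated cells in growth media with […].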

[2] = Growth inhibition of mouse Nf1-/-;Trp53-/- KR158 cells assessed as green luminescence at 2 ug/ml after 2 days; type: functional; details: KR158, 48 h, read-out: GI
In short: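 KR158 Nf1−/−;Trp53−/− astrocytoma cells carry a human E2F1-promoter luciferase that gives green luminescence only in actively dividing cells. Cells were seeded at 1000 cells/well, and compounds were added after ≥4 h attachment. Green luminescence was read with ChromoGlo reagent after 2 d. Growth inhibition compares treated cells with vehicle-treated cells, both in growth media.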

NCI60 = assay: Cytotoxicity against human NCI60 cells at 10 uM; type: functional, cell-based

Compound | viability at 48 h, 2 ug/ml [1] | inhibition of growth at 2 µg/mL [2] | Activity (NCI60)
C[C@H]1C=C[C@@H](/C=C\CC/C=C/C(=O)NCC(C)(C)O)OO1 [TIMURAMIDE A] | 97% | 38% | inactive
C/C=C/C=C/C=C\CC/C=C/C(=O)NCC(C)(C)O | 106% | 53% | –
CC(C)(O)CNC(=O)/C=C/CCC(=O)O [TIMURAMIDE D] | 70% | 42% | inactive
CC(C)(O)CNC(=O)/C=C/CC/C=C\C=C\C(=O)O [TIMURAMIDE C] | 66% | 47% | inactive
CC(O)/C=C/C=C/C(O)CC/C=C/C(=O)NCC(C)(C)O (stereo not drawn) | 67% | 41% | –
C[C@H](O)[C@H](O)/C=C/C=C\CC/C=C/C(=O)NCC(C)(C)O | 79% | 31% | –
C/C=C/C=C/C=C/CC/C=C/C(=O)NCC(C)(C)O | 56% | 65% | –
C[C@H]1C=C[C@@H](/C=C/CC/C=C/C(=O)NCC(C)(C)O)OO1 [TIMURAMIDE B] | 65% | 13% | –
CC(=O)/C=C/C=C/C(O)CC/C=C/C(=O)NCC(C)(C)O (stereo not drawn) | 75% | 52% | –
C[C@@H](O)[C@H](O)/C=C/C=C\CC/C=C/C(=O)NCC(C)(C)O | 66% | 56% | –
